Here are results for two molecules from ChEMBL document CHEMBL4004832, “Synthesis, surfactant properties and antimicrobial activities of methyl glycopyranoside ethers” (2017).

The structures appear in SMILES notation. Values after ≈ are worked out from the molar mass of the structure shown. Some results are limits rather than exact numbers.

Assay [1] can be described thus: Surfactant property of the compound in water assessed as critical micelle concentration or minimal hydrotropic concentration by platinum rod based tensiometric method. In a few lines:
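Surface tension of aqueous solutions was measured by a rod method based on the Wilhelmy plate. Water was progressively concentrated with a stock surfactant solution at constant volume. At each concentration, readings continued until stable (SD of the last 5 values 0.2 mN/m). MHC or CMC and the plateau γsat were taken from the tension vs concentration curves.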

Assay [2] relates to Listeria monocytogenes. The experiment in a line: Antibacterial activity against Listeria monocytogenes CIP 103575 after 18 hrs by broth microdilution assay. Type of assay: functional. The following applies: CIP 103575, 18 h. In outline:
(§1)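 Broth MIC testing on Gram-positive strains followed CLSI M100-S17 recommendations. […] Values are in mmol/L. Amoxicillin was the control for Listeria and Enterococcus strains and oxacillin for S. aureus strains.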
A general note: Broth dilution looks for growth in wells or tubes with falling amounts of substance.

The test system of assay [3] is Listeria monocytogenes. As to the kind of experiment: Bactericidal activity against Listeria monocytogenes CIP 103575 after 18 hrs by broth microdilution assay. It counts as functional. In outline:
(§2)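 MBC is the lowest concentration giving at least 99.9% reduction of the initial inoculum. Values are in mmol/L.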

Assay [4] concerns Staphylococcus aureus. The experiment in a line: Antibacterial activity against Staphylococcus aureus ATCC 29213 after 18 hrs by broth microdilution assay. It counts as functional. The following applies: ATCC 29213, 18 h. In a few lines: as §1
For assay [5], the system named is Staphylococcus aureus. As to the kind of experiment: Bactericidal activity against Staphylococcus aureus ATCC 29213 after 18 hrs by broth microdilution assay. Type of assay: functional. In outline: as §2
Assay [6] has as its system Enterococcus faecalis. The experiment in a line: Antibacterial activity against Enterococcus faecalis ATCC 29212 after 18 hrs by broth microdilution assay. It counts as functional. The following applies: ATCC 29212, 18 h. In a few lines:
as §1

Assay [7] concerns Enterococcus faecalis. The experiment in a line: Bactericidal activity against Enterococcus faecalis ATCC 29212 after 18 hrs by broth microdilution assay. It counts as functional. In a few lines:
as §2

Assay [8] deals with Listeria monocytogenes. As to the kind of experiment: Antibacterial activity against Listeria monocytogenes isolate 015189074801 after 18 hrs by broth microdilution assay. The following applies: isolate 015189074801, 18 h. Type of assay: functional. In a few lines: as §1
For assay [9], the system named is Listeria monocytogenes. The experiment in a line: Antibacterial activity against Listeria monocytogenes isolate 015170199001 after 18 hrs by broth microdilution assay. The following applies: isolate 015170199001, 18 h. Type of assay: functional. In a few lines: as §1
The subject of assay [10] is Listeria monocytogenes. As to the kind of experiment: Antibacterial activity against Listeria monocytogenes isolate 015181840701 after 18 hrs by broth microdilution assay. It counts as functional. The following applies: isolate 015181840701, 18 h. In a few lines: as §1
The subject of assay [11] is Enterococcus faecalis. As to the kind of experiment: Antibacterial activity against Enterococcus faecalis isolate 015206179901 after 18 hrs by broth microdilution assay. It counts as functional. The following applies: isolate 015206179901, 18 h. In outline:
as §1

In assay [12] the test system is Enterococcus faecium. The experiment in a line: Antibacterial activity against Enterococcus faecium CIP 103510 after 18 hrs by broth microdilution assay. The following applies: CIP 103510, 18 h. Type of assay: functional. In a few lines: (§3)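 Enterococcus faecium strains (reference, clinical isolates, VanA isolate) tested by MIC following CLSI recommendations (M100-S17), with amoxicillin as control. […] Values are expressed in mmol/L.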

In assay [13] the test system is Enterococcus faecium. The experiment in a line: Antibacterial activity against […] Enterococcus faecium isolate 0151850763 after 18 hrs by broth microdilution assay. It counts as functional. The following applies: isolate 0151850763, 18 h. In outline: as §3
For assay [14], the system named is Enterococcus faecium. As to the kind of experiment: Antibacterial activity against Enterococcus faecium isolate 015205731401 after 18 hrs by broth microdilution assay. Type of assay: functional. The following applies: isolate 015205731401, 18 h. In outline: as §1
Assay [15] deals with Enterococcus faecium. As to the kind of experiment: Antibacterial activity against Enterococcus faecium isolate 015205261801 after 18 hrs by broth microdilution assay. Type of assay: functional. The following applies: isolate 015205261801, 18 h. In outline:
as §3

In assay [16] the test system is Staphylococcus aureus. The experiment in a line: Antibacterial activity against Staphylococcus aureus ATCC 25923 after 18 hrs by broth microdilution assay. Type of assay: functional. The following applies: ATCC 25923, 18 h. In a few lines:
(§4)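 Staphylococcus aureus reference strains and methicillin- and daptomycin-resistant isolates tested by MIC according to CLSI guidance (M100-S17), with oxacillin as control. The endpoint is the lowest concentration with no growth in all replicates versus a negative control at 18 h. Values are reported in mmol/L.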

Assay [17] concerns Staphylococcus aureus. As to the kind of experiment: Antibacterial activity against methicillin-resistant Staphylococcus aureus LAC USA300 after 18 hrs by broth microdilution assay. Type of assay: functional. In outline: as §4
The subject of assay [18] is Staphylococcus aureus. As to the kind of experiment: Antibacterial activity against methicillin-resistant Staphylococcus aureus Mu3 after 18 hrs by broth microdilution assay. Type of assay: functional. The following applies: Mu3, 18 h. In a few lines: as §4
For assay [19], the system named is Staphylococcus aureus. The experiment in a line: Antibacterial activity against methicillin-resistant Staphylococcus aureus isolate HT 2004-0012 after 18 hrs by broth microdilution assay. Type of assay: functional. The following applies: isolate HT 2004-0012, 18 h. In outline: as §4
The subject of assay [20] is Staphylococcus aureus. The experiment in a line: Antibacterial activity against methicillin-resistant Staphylococcus aureus isolate LY 1999-0053 after 18 hrs by broth microdilution assay. Type of assay: functional. The following applies: isolate LY 1999-0053, 18 h. In a few lines: as §4
Assay [21] deals with Staphylococcus aureus. The experiment in a line: Antibacterial activity against methicillin-resistant Staphylococcus aureus isolate HT 2002-0417 after 18 hrs by broth microdilution assay. Type of assay: functional. The following applies: isolate HT 2002-0417, 18 h. In outline:
as §4

For assay [22], the system named is Staphylococcus aureus. As to the kind of experiment: Antibacterial activity against methicillin-resistant Staphylococcus aureus isolate HT 2006-1004 after 18 hrs by broth microdilution assay. Type of assay: functional. The following applies: isolate HT 2006-1004, 18 h. In a few lines:
as §4

Assay [23] concerns Staphylococcus aureus. The experiment in a line: Antibacterial activity against daptomycin-resistant Staphylococcus aureus isolate ST 2015-0188 after 18 hrs by broth microdilution assay. Type of assay: functional. The following applies: isolate ST 2015-0188, 18 h. In outline:
as §4

In assay [24] the test system is Staphylococcus aureus. As to the kind of experiment: Antibacterial activity against daptomycin-resistant Staphylococcus aureus isolate ST 2014-1288 after 18 hrs by broth microdilution assay. The following applies: isolate ST 2014-1288, 18 h. Type of assay: functional. In outline:
as §4

Assay [25] deals with Staphylococcus aureus. The experiment in a line: Antibacterial activity against daptomycin-resistant Staphylococcus aureus isolate ST 2015-0989 after 18 hrs by broth microdilution assay. It counts as functional. The following applies: isolate ST 2015-0989, 18 h. In outline:
as §4

For orientation: MIC means the lowest concentration found to suppress growth. High values mean a less susceptible organism, low ones a more susceptible organism. As for `CCCCCCCCCCOC[C@H]1O[C@H](OC)[C@H](O)[C@@H](O)[C@@H]1O`, the CMC in assay [1] is 0.277 mmol/L. Further, the MIC came out at 500 µM (≈ 167 µg/mL) in [2], 2000 µM (≈ 669 µg/mL) in assay [4] and 500 µM (≈ 167 µg/mL) in [6]. Moreover, the “MBC<=99.9” value in assay [3] came out at 500 µM (≈ 167 µg/mL); in assay [5], 2000 µM (≈ 669 µg/mL); in assay [7], 500 µM (≈ 167 µg/mL).

In the case of `CCCCCCCCCCCCOC[C@H]1O[C@H](OC)[C@H](O)[C@@H](O)[C@H]1O`, the CMC in [1] amounted to 0.47 mmol/L. The MIC in [2] was 180 µM (≈ 65.3 µg/mL); in [4] it was > 710 µM; in [6], 180 µM (≈ 65.3 µg/mL); in [8], 180 µM (≈ 65.3 µg/mL); in assay [9] it was 180 µM (≈ 65.3 µg/mL); in assay [10] it was 180 µM (≈ 65.3 µg/mL). Also, the MIC is 180 µM (≈ 65.3 µg/mL) in assay [11]; > 710 µM in [12]; 350 µM (≈ 127 µg/mL) in [13]; 90 µM (≈ 32.6 µg/mL) in assay [14]; 20 µM (≈ 7.25 µg/mL) in assay [15]; > 710 µM in [16]. For the same molecule, the MIC in [17], in assay [18], in assay [19], in assay [20], in [21] and in [22] was > 710 µM throughout. For the same molecule, the MIC in [23], in assay [24] and in assay [25] was > 710 µM each time.
